Our source for the IC50, inhibition and Activity values is ChEMBL document CHEMBL1159074, “Inhibitory effect of novel tetrahydropyrimidine-2(1H)-thiones on melanogenesis” (Bioorg Med Chem, 2010).

The test system of series [1] is B16. The experiment in a line: Inhibition of alpha-MSH-induced melanin production in mouse B16 cells after 72 hrs. As to conditions: B16, 72 h. The format is functional, cell-based. In outline:
(§1)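 B16 melanoma cells (ATCC CRL6323) were seeded at 2.5 × 10³ per well and kept at 37 °C under 5% CO₂. They were stimulated with α-MSH for 72 h with compound present. Melanin released into the medium was read by absorbance at 405 nm against a synthetic melanin standard. % inhibition at 10 µM and IC₅₀ are means of 3–5 separate experiments.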

In series [2] the test system is B16. The experiment in a line: Inhibition of alpha-MSH-induced melanin production in mouse B16 cells at 10 uM after 72 hrs. As to conditions: B16, 72 h. It counts as functional. The method, boiled down: as §1
Series [3] relates to B16. Briefly: Toxicity in alpha-MSH-induced mouse B16 cells assessed as effect on cell viability after 48 hrs by MTT assay. The format is cell-based. As to conditions: b16, 48 h. Background: Tetrazolium dyes change colour on reduction, which living cells bring about.
Series [4] addresses T1, Tyrosinase (Mus musculus) (UniProt P11344).
T1 sequence (whole entry): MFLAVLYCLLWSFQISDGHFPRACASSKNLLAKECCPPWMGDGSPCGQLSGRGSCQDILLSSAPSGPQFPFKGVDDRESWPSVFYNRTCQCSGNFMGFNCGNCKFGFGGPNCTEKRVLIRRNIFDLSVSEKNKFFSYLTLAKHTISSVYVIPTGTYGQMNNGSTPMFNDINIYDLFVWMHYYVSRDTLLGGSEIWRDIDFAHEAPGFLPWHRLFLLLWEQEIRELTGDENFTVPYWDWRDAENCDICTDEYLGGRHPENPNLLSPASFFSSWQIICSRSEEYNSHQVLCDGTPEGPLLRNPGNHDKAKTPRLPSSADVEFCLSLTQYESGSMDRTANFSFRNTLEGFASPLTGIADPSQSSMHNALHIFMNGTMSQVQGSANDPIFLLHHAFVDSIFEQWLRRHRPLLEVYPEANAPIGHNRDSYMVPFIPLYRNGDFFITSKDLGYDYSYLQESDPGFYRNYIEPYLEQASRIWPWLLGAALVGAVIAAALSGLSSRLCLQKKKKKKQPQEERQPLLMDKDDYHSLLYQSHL
The experiment in a line: Inhibition of cell free tyrosinase in alpha-MSH-induced mouse B16 cells assessed as effect on Dopa oxidation by spectrophotometry. In outline:
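Cell-free tyrosinase came from B16 cells stimulated with α-MSH (10 nM). Cells were sonicated on ice in 50 mM sodium phosphate pH 6.8 with 1% Triton X-100 and 1 mM PMSF. The supernatant was dialysed and diluted to 80,000 U/mg protein. Dopa (5 mM), sample and enzyme were mixed in 50 mM phosphate pH 6.8. Dopa oxidation velocity was read spectrophotometrically.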

In series [5] the test system is B16. Briefly: Inhibition of tyrosinase protein biosynthesis in alpha-MSH-induced mouse B16 cells after 48 hrs by Western blot. The format is functional, cell-based. The method, boiled down:
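B16 cells were stimulated with α-MSH (10 nM) for 48 h with compound present. They were lysed in Tris/NaCl buffer (0.1% SDS, 1% NP-40, protease inhibitors, pH 7.4). Blots were probed overnight at 4 °C with anti-tyrosinase (1:1000), with GAPDH (1:5000) as internal control, then with HRP-conjugated secondary antibody.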

pIC50: −log10 of the molar value. Active and inactive are the calls of the source. The rule behind the calls is not given here. A value given as a limit tells only on which side of the number the result lay.

As for `O=C1NCCN1CCc1ccccc1`, the negative-log IC50 (pIC50) in series [1] is less than 5.00. In series [2], this compound showed an inhibition at 10 µM of 15%.

In series [1], `CC(C)(C)c1ccc(CN2CCCNC2=O)cc1` showed a negative logarithm of the IC50 (pIC50) of less than 5.00. In addition, in series [2], the inhibition at 10 µM amounted to 30%.

In series [1], `O=C1NCCN1Cc1ccccc1` showed a pIC50 of less than 5.00. The inhibition at 10 µM in series [2] came out at 7%.

Compound `O=C1NCCCN1CCc1ccccc1` gave a pIC50 in series [1] of less than 5.00. In series [2], this compound returned an inhibition at 10 µM of 10%.

In series [1], `COc1ccc(CN2CCNC2=O)cc1` had a negative logarithm of the IC50 (pIC50) of less than 5.00. The compound further registered an inhibition at 10 µM in series [2] of 13%.

For `Cc1ccc(CN2CCNC2=S)cc1`, the pIC50 in series [1] was 5.32. For the same compound, in series [2], the inhibition at 10 µM stood at 64%.

The compound `O=C1NCCCN1Cc1ccc(Cl)cc1` had a pIC50 in series [1] of less than 5.00. For the same compound, the inhibition at 10 µM in series [2] is 26%.

`S=C1NCCN1Cc1ccc(Cl)cc1` gave a pIC50 in series [1] of 5.37. In series [2], this compound returned an inhibition at 10 µM of 79%.

In turn, `O=C1NCCN1Cc1ccc(Cl)cc1` showed a negative logarithm of the IC50 (pIC50) in series [1] of less than 5.00. This compound also came in with an inhibition at 10 µM in series [2] of 10%.

In series [1], `Cc1ccc(CN2CCCNC2=S)cc1` showed a negative logarithm of the IC50 (pIC50) of 5.29. Further, the inhibition at 10 µM in series [2] was found to be 80%.

In turn, `Cc1ccc(CN2CCCNC2=O)cc1` showed a pIC50 in series [1] of less than 5.00. In series [2], 10 µM produced 5% inhibition.

Consider `Cc1ccc(CN2CCNC2=O)cc1`, for which the pIC50 in series [1] is less than 5.00. The same compound had an inhibition at 10 µM in series [2] of 14%.

On to `S=C1NCCCN1CCCc1ccccc1`, for which the pIC50 in series [1] was 5.68. Moreover, in series [2], the inhibition at 10 µM was more than 100%.

`S=C1NCCN1CCCc1ccccc1` showed a pIC50 in series [1] of 5.38. Also, the inhibition at 10 µM in series [2] is 63%.

On to `O=C1NCCCN1Cc1ccccc1`, for which the negative-log IC50 (pIC50) in series [1] was less than 5.00. In series [2], this compound registered an inhibition at 10 µM of 0%.

`COc1ccc(CN2CCCNC2=O)cc1`: the negative-log IC50 (pIC50) in series [1] was less than 5.00. In series [2], this compound displayed an inhibition at 10 µM of 20%.

In series [1], `S=C1NCCCN1Cc1ccccc1` gave a pIC50 of less than 5.00. Further, in series [2], testing at 10 µM gave an inhibition of 42%.

Regarding `O=C1NCCCN1CCCc1ccccc1`, the pIC50 in series [1] was less than 5.00. The same compound displayed an inhibition at 10 µM in series [2] of 10%.

The compound `S=C1NCCN1Cc1ccccc1` showed a negative-log IC50 (pIC50) in series [1] of less than 5.00. Besides, in series [2], 10 µM produced 35% inhibition.

`O=C1NCCN1CCCc1ccccc1` had a negative logarithm of the IC50 (pIC50) in series [1] of less than 5.00. The same compound gave an inhibition at 10 µM in series [2] of 10%.

`S=C1NCCCN1CCc1ccccc1` showed a negative-log IC50 (pIC50) in series [1] of 5.54. This compound displayed an inhibition at 10 µM in series [2] of 93%.

On to `CC(C)(C)c1ccc(CN2CCCNC2=S)cc1`, for which the Activity entry in series [3] is reported as “Non-toxic”. Also, in series [1], the pIC50 was 6.10. In addition, the inhibition at 10 µM in series [2] is more than 100%. For the same compound, in series [4], the inhibition entry was “inactive”. Further, the inhibition entry in series [5] was “Active”.

`COc1ccc(CN2CCNC2=S)cc1`: the negative logarithm of the IC50 (pIC50) in series [1] was less than 5.00. Further, the inhibition at 10 µM in series [2] turned out to be 31%.

As to `CCc1ccc(CN2CCCNC2=S)cc1`, the pIC50 in series [1] is 5.89. In addition, in series [2], the inhibition at 10 µM is more than 100%.

For `OC[C@H]1O[C@@H](Oc2ccc(O)cc2)[C@H](O)[C@@H](O)[C@@H]1O` [ARBUTIN], the inhibition at 10 µM in series [2] was more than 100%.

As for `S=C1NCCN1CCc1ccccc1`, the negative-log IC50 (pIC50) in series [1] is less than 5.00. For the same compound, the inhibition at 10 µM in series [2] came out at 40%.

`CCc1ccc(CN2CCCNC2=O)cc1` showed a negative logarithm of the IC50 (pIC50) in series [1] of less than 5.00. Moreover, the inhibition at 10 µM in series [2] stood at 29%.

In series [1], `COc1ccc(CN2CCCNC2=S)cc1` had a negative-log IC50 (pIC50) of 5.21. This compound also gave an inhibition at 10 µM in series [2] of 60%.

As for `S=C1NCCCN1Cc1ccc(Cl)cc1`, in series [1], the pIC50 is 5.62. For the same compound, the inhibition at 10 µM in series [2] was more than 100%.

By pIC50 is commonly meant −log10 of the IC50, conventionally taken in molar units. Read a low pIC50 as a large IC50. Broadly, the inhibition is the relative decrease from the control value, in per cent.
